Active and inactive are the calls of the source. The calls are words filed in the database; no cut-off is given here.
Columns and labels:
[1] = molecular target: Lysophosphatidic acid receptor 3 (Homo sapiens) (UniProt Q9UBY5); test: Antagonist activity at LPA3 receptor expressed in rat RH7777 cells assessed as inhibition of LPA-induced calcium response at 10 uM
[2] = molecular target: T1, Lysophosphatidic acid receptor 3 (Homo sapiens) (UniProt Q9UBY5); test: (§1) Antagonist activity at LPA3 receptor expressed in rat RH7777 cells assessed as inhibition of LPA-induced intracellular calcium response; assay type: functional, cell-based
T1 sequence (whole entry): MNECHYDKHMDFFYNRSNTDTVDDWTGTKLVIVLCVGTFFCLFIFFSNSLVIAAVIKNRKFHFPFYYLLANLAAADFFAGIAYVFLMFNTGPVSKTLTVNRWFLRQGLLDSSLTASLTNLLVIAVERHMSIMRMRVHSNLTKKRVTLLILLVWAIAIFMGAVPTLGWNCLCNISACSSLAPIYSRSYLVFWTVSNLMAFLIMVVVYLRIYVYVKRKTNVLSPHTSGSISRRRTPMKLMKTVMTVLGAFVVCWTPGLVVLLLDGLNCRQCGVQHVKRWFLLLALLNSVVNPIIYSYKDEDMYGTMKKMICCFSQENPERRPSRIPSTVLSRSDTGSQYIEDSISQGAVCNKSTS
Procedure, shortened: (§2)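 Cells stably expressing the receptor were plated, cultured overnight, serum-starved for 4-6 h and loaded with fura-2. LPA-induced Ca2+ mobilization was measured as the 520 nm emission ratio at 340/380 nm excitation. Compounds were dissolved in methanol and diluted in buffer. IC50 came from concentration-response curves, with samples in quadruplicate.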

[3] = molecular target: T1, Lysophosphatidic acid receptor 3 (Homo sapiens); test: Agonist activity at LPA3 receptor expressed in rat RH7777 cells assessed as effect on intracellular calcium response at 10 uM; assay type: functional, cell-based
Procedure, shortened: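 Agonist test: compound (methanol stock diluted in buffer) was applied alone to fura-2-loaded, stably receptor-expressing cells after overnight culture and 4-6 h in serum-free medium. Intracellular Ca2+ was followed as the 520 nm emission ratio at 340/380 nm excitation. Run in quadruplicate.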

[4] = molecular target: T2, Lysophosphatidic acid receptor 1 (Homo sapiens, UniProt Q92633); test: Binding affinity to LPA1
[5] = molecular target: T3, Lysophosphatidic acid receptor 3 (Homo sapiens, UniProt Q9UBY5); test: Binding affinity to LPA3
T3 sequence (Q9UBY5 whole entry): T1 sequence (whole entry)

[6] = molecular target: T2, Lysophosphatidic acid receptor 1; test: Antagonist activity at LPA1 receptor expressed in rat RH7777 cells assessed as inhibition of LPA-induced intracellular calcium response; assay type: functional, cell-based
Procedure, shortened: as §2

[7] = molecular target: T3, Lysophosphatidic acid receptor 3; test: as §1; assay type: functional, cell-based
Procedure, shortened: as §2

[8] = molecular target: T4, Lysophosphatidic acid receptor 5 (Homo sapiens, UniProt Q9H1C0); test: Antagonist activity at LPA5 receptor expressed in rat RH7777 cells assessed as inhibition of LPA-induced intracellular calcium response; assay type: functional, cell-based
Procedure, shortened: as §2

[9] = molecular target: T4, Lysophosphatidic acid receptor 5; test: Binding affinity to LPA5

T2 sequence (Q92633 whole entry): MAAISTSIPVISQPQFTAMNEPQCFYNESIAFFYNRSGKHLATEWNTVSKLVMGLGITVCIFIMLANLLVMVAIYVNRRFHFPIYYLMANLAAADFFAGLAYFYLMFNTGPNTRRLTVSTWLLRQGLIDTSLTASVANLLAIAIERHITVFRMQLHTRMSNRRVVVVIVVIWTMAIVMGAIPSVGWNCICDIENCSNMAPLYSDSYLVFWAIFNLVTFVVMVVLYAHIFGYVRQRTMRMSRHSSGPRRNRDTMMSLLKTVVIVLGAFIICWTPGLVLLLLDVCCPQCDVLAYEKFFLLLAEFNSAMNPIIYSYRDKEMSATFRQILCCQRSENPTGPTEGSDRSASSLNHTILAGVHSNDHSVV
T4 sequence (Q9H1C0 whole entry): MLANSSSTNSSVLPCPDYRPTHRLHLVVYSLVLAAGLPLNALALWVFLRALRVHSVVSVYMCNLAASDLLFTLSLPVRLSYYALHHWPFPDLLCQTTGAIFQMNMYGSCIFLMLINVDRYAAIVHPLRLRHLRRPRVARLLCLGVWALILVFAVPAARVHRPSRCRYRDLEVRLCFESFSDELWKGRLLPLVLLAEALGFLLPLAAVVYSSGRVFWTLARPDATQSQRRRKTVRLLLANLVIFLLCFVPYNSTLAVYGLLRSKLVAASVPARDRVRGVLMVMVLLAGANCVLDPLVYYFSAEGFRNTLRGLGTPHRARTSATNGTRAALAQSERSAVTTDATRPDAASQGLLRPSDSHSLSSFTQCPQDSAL

SMILES: O=C(O)c1cc(C(=O)O)cc(N2C(=O)c3ccc(Oc4cccc([N+](=O)[O-])c4)cc3C2=O)c1
- inhibition [1]: 43%

SMILES: O=C(O)c1ccccc1N1C(=O)c2ccc(Oc3ccc([N+](=O)[O-])cc3)cc2C1=O
- inhibition [1]: 38%

SMILES: O=C1c2ccc(Oc3cccc([N+](=O)[O-])c3)cc2C(=O)N1Cc1cccnc1
- inhibition [1]: 38%

SMILES: O=C(O)CCCN1C(=O)c2ccc(C(=O)c3cccc([N+](=O)[O-])c3)cc2C1=O
- inhibition [1]: 10%

SMILES: O=C(O)CN1C(=O)c2ccc(Oc3cccc([N+](=O)[O-])c3)cc2C1=O
- Imax [2]: 50%

SMILES: O=C(O)CCCN1C(=O)c2ccc(Oc3cccc([N+](=O)[O-])c3)cc2C1=O
- inhibition [1]: 18%

SMILES: Cc1c(C(=O)O)cccc1N1C(=O)c2ccc(Oc3cccc([N+](=O)[O-])c3)cc2C1=O
- inhibition [1]: 42%

SMILES: CC(=O)c1ccc(NC(=O)c2cccc(N3C(=O)c4ccc([N+](=O)[O-])cc4C3=O)c2)cc1
- inhibition [1]: 18%

SMILES: CC(=O)COc1ccc(NC(=O)CN2C(=O)c3ccc([N+](=O)[O-])cc3C2=O)cc1
- Activity [3]: Active

SMILES: Cc1ccc(Oc2ccc3c(c2)C(=O)N(CC(=O)O)C3=O)cc1
- Ki [4]: 311 nM
- Ki [5]: 1080 nM
- IC50 [6]: 609 nM
- IC50 [7]: 2990 nM

SMILES: O=C(O)CN1C(=O)c2ccc(C(=O)c3cccc([N+](=O)[O-])c3)cc2C1=O
- Activity [3]: Active

SMILES: O=C(O)c1ccc2c(c1)C(=O)N(c1cccc(Oc3ccc([N+](=O)[O-])cc3)c1)C2=O
- IC50 [8]: 463 nM
- Ki [4]: 48 nM
- Ki [5]: 230 nM
- Ki [9]: 292 nM
- IC50 [6]: 94 nM
- IC50 [7]: 752 nM
- inhibition [1]: 82%

SMILES: O=C(O)COc1ccc(N2C(=O)c3ccc(Oc4cccc([N+](=O)[O-])c4)cc3C2=O)cc1
- Activity [3]: Active

From ChEMBL document CHEMBL1152645, “Structure-based drug design identifies novel LPA3 antagonists” (Bioorg Med Chem, 2009)
